Calls of active or inactive are those of the source. No cut-off for these calls is given here.
What was measured:
[1] = molecular target: Receptor-interacting serine/threonine-protein kinase 4 (Homo sapiens) (UniProt P57078); assay: Inhibition of ANKRD3 in human SKCO1 cells at 1 uM after 4 hrs using biotin labeled TWLAIKCSPSLHVDDR probe by mass-spectrometric analysis relative to control; assay type: cell-based
[2] = molecular target: Protein kinase C iota (Homo sapiens) (UniProt P41743); assay: Inhibition of PKCi in human SKCO1 cells at 1 uM after 4 hrs using biotin labeled DLKLDNVLLDSEGHIK probe by mass-spectrometric analysis relative to control
[3] = molecular target: T1, 80S Ribosome (Homo sapiens) (UniProt P08865+P42677+P62753+P15880+P23396+P61247+P62701+P22090+P46782+P62081+P62241+P46781+P46783+P62280+P25398+P62277+P62263+P62841+P62244+P62249+P08708+P62269+P39019+P60866+P63220+P62266+P62847+P62851+P62854+P62979+P62857+P62273+P62861+P39023+P36578+P46777+Q02878+P18124+P62424+P62917+P32969+P27635+P62906+P62913+P30050+P26373+P40429+P50914+P61313+P18621+Q07020+Q02543+P84098+P46778+P35268+P62829+P62750+P83731+P61254+P61353+P46776+P46779+P47914+P62888+P62899+P62910+P49207+P42766+P18077+Q9Y3U8+P83881+P61927+P61513+P63173+P62891+P62945+P05388+P05386); assay: Binding affinity to RPL10 in human NCI-H358 cells at 1 uM by mass spectrometry based pull down assay; assay type: cell-based
[4] = molecular target: Melanoma-associated antigen 4 (Homo sapiens) (UniProt P43358); assay: Binding affinity to MAGEA4 in human NCI-H23 cells at 1 uM by mass spectrometry based pull down assay; assay type: cell-based
Chain of Melanoma-associated antigen 4 (Homo sapiens) (P43358 whole entry): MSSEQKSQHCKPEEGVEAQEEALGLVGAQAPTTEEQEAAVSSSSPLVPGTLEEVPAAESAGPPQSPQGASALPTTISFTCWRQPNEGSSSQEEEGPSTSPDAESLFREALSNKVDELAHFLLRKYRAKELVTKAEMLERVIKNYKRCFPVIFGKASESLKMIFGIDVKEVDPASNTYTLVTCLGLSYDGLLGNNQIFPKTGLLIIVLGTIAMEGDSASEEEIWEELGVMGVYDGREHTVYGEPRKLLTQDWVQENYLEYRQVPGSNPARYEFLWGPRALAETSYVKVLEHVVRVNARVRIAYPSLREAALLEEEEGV

[5] = molecular target: Transforming growth factor-beta-induced protein ig-h3 (Homo sapiens) (UniProt Q15582); assay: Binding affinity to TGFBI in human NCI-H358 cells at 1 uM by mass spectrometry based pull down assay; assay type: cell-based
[6] = molecular target: Aldehyde dehydrogenase X, mitochondrial (Homo sapiens) (UniProt P30837); assay: Binding affinity to ALDH1B1 in human NCI-H23 cells at 1 uM by mass spectrometry based pull down assay; assay type: cell-based
Chain of Aldehyde dehydrogenase X, mitochondrial (Homo sapiens) (P30837 whole entry): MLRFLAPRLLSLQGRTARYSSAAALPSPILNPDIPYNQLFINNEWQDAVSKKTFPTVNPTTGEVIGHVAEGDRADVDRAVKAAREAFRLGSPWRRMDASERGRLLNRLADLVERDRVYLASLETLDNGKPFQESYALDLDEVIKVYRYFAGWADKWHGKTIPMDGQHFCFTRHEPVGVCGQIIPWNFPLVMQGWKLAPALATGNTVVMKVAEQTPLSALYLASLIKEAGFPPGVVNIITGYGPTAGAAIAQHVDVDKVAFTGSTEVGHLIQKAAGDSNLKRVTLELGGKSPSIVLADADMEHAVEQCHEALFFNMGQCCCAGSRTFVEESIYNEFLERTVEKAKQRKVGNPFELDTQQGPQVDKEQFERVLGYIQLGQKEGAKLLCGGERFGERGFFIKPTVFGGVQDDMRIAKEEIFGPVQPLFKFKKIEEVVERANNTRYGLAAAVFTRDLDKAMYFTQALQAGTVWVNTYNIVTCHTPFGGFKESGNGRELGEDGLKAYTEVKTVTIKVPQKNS
Procedure, shortened: (§1)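 NCI-H23 or NCI-H358 cells were grown and lysed. Lysates were incubated overnight at 4 °C with 1 μM biotinylated covalent probe or DMSO, then pulled down on streptavidin beads. Proteins were run on polyacrylamide gels and stained with Coomassie. Bands were excised, digested and identified by mass spectrometry.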

[7] = molecular target: 5'-nucleotidase domain-containing protein 1 (Homo sapiens) (UniProt Q5TFE4); assay: Binding affinity to NT5DC1 in human NCI-H358 cells at 1 uM by mass spectrometry based pull down assay; assay type: cell-based
[8] = molecular target: Actin-related protein 2 (Homo sapiens) (UniProt P61160); assay: Binding affinity to ACTR2 in human NCI-H358 cells at 1 uM by mass spectrometry based pull down assay; assay type: cell-based; procedure, shortened: as §1
[9] = molecular target: Calcyclin-binding protein (Homo sapiens) (UniProt Q9HB71); assay: Binding affinity to CACYBP in human NCI-H358 cells at 1 uM by mass spectrometry based pull down assay; assay type: cell-based
Chain of Calcyclin-binding protein (Homo sapiens) (Q9HB71 whole entry): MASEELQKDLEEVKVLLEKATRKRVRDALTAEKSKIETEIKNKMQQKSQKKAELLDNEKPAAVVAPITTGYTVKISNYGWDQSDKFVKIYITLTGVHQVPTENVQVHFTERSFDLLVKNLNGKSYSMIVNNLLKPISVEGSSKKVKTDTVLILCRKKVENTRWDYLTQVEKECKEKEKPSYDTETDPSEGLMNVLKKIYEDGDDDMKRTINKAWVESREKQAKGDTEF

[10] = molecular target: Protein transport protein Sec23A (Homo sapiens) (UniProt Q15436); assay: Binding affinity to SEC23A in human NCI-H358 cells at 1 uM by mass spectrometry based pull down assay; assay type: cell-based
Chain of Protein transport protein Sec23A (Homo sapiens) (Q15436 whole entry): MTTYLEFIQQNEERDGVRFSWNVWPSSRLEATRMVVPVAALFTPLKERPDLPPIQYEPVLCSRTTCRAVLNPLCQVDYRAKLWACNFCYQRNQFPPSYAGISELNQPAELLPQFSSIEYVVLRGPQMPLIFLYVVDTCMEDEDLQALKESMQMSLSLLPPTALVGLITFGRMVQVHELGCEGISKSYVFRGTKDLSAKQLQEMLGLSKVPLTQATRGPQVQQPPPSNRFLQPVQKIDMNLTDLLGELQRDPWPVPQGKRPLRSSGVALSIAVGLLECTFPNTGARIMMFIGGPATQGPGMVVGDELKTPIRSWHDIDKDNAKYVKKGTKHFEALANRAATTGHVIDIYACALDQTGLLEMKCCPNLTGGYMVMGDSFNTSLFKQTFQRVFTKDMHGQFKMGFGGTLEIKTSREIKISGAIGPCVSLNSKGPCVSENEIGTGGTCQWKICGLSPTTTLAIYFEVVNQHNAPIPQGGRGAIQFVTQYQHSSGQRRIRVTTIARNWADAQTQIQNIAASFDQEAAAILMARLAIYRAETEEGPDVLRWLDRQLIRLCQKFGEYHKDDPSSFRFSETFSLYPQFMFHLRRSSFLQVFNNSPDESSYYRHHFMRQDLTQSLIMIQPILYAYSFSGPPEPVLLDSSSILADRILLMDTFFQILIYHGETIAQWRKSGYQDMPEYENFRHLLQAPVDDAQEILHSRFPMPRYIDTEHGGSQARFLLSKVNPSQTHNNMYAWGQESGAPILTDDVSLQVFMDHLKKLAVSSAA

[11] = molecular target: DnaJ homolog subfamily A member 1 (Homo sapiens) (UniProt P31689); assay: Binding affinity to DNAJA1 in human NCI-H358 cells at 1 uM by mass spectrometry based pull down assay; assay type: cell-based
Chain of DnaJ homolog subfamily A member 1 (Homo sapiens) (P31689 whole entry): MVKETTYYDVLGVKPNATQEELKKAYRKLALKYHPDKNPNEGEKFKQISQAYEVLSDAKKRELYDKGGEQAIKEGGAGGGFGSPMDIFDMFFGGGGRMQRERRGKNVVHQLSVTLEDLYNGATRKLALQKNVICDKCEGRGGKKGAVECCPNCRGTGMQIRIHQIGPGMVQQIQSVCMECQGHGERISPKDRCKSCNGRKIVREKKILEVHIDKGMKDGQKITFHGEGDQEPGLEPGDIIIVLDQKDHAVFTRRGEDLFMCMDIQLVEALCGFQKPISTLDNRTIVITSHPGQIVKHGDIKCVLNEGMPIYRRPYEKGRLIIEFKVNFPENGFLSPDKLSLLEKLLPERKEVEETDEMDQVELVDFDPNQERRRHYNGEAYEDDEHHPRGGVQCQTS

[12] = molecular target: Actin-related protein 2/3 complex subunit 5 (Homo sapiens) (UniProt O15511); assay: Binding affinity to ARPC5 in human NCI-H358 cells at 1 uM by mass spectrometry based pull down assay; assay type: cell-based
[13] = molecular target: Protein CIP2A (Homo sapiens) (UniProt Q8TCG1); assay: Binding affinity to KIAA1524 in human NCI-H23 cells at 1 uM by mass spectrometry based pull down assay; assay type: cell-based
[14] = molecular target: Medium-chain specific acyl-CoA dehydrogenase, mitochondrial (Homo sapiens) (UniProt P11310); assay: Binding affinity to ACADM in human NCI-H23 cells at 1 uM by mass spectrometry based pull down assay; assay type: cell-based; procedure, shortened: as §1
[15] = molecular target: E3 ubiquitin-protein ligase HUWE1 (Homo sapiens) (UniProt Q7Z6Z7); assay: Binding affinity to HUWE1 in human NCI-H23 cells at 1 uM by mass spectrometry based pull down assay; assay type: cell-based
[16] = molecular target: Tubulin beta-2A chain (Homo sapiens) (UniProt Q13885); assay: Binding affinity to TUBB2A in human NCI-H358 cells at 1 uM by mass spectrometry based pull down assay; assay type: cell-based
Chain of Tubulin beta-2A chain (Homo sapiens) (Q13885 whole entry): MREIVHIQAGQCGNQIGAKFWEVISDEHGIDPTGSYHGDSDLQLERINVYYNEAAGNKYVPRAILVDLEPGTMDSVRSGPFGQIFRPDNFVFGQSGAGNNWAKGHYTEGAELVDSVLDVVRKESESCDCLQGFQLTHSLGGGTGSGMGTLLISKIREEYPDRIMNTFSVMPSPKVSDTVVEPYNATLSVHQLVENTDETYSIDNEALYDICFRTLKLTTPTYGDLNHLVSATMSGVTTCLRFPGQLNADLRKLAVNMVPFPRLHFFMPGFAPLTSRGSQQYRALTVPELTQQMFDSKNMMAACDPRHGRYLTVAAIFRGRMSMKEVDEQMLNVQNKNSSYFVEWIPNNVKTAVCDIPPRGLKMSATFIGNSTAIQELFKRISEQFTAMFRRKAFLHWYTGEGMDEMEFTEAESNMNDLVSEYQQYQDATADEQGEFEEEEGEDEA

[17] = molecular target: Nuclear pore complex protein Nup155 (Homo sapiens) (UniProt O75694); assay: Binding affinity to NUP155 in human NCI-H23 cells at 1 uM by mass spectrometry based pull down assay; assay type: cell-based
[18] = molecular target: Ubiquitin carboxyl-terminal hydrolase 5 (Homo sapiens) (UniProt P45974); assay: Binding affinity to USP5 in human NCI-H23 cells at 1 uM by mass spectrometry based pull down assay; assay type: cell-based
Chain of Ubiquitin carboxyl-terminal hydrolase 5 (Homo sapiens) (P45974 whole entry): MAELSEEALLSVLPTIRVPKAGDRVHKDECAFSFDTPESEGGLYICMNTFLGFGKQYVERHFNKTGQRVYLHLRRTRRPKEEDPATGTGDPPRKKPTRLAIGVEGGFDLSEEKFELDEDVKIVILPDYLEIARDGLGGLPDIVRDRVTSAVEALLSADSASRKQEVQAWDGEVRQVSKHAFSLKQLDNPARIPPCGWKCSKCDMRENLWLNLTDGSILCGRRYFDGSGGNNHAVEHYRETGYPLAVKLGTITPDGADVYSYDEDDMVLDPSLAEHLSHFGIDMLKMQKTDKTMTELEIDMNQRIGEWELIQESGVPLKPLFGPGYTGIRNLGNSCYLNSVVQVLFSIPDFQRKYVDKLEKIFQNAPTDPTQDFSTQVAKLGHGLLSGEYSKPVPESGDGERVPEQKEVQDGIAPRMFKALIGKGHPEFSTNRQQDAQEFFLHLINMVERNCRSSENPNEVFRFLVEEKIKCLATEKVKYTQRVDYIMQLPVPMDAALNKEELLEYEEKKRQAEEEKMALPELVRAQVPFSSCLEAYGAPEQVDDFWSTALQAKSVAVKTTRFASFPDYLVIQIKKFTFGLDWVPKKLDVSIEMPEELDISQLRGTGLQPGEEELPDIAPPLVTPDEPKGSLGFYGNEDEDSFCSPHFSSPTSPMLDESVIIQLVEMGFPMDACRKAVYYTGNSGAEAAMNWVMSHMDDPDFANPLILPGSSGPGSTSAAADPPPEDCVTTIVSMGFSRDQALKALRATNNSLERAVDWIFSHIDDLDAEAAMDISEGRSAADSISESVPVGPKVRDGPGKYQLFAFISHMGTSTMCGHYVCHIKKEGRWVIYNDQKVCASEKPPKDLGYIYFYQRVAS

[19] = molecular target: Tubulin alpha-4A chain (Homo sapiens) (UniProt P68366); assay: Binding affinity to TUBA4A in human NCI-H23 cells at 1 uM by mass spectrometry based pull down assay; assay type: cell-based
Nucleolin (Homo sapiens) = Nucleolin (Homo sapiens) (UniProt P19338); assay: Binding affinity to NCL in human NCI-H358 cells at 1 uM by mass spectrometry based pull down assay; assay type: cell-based
[20] = molecular target: Arginine--tRNA ligase, cytoplasmic (Homo sapiens) (UniProt P54136); assay: Binding affinity to RARS in human NCI-H23 cells at 1 uM by mass spectrometry based pull down assay; assay type: cell-based
Chain of Arginine--tRNA ligase, cytoplasmic (Homo sapiens) (P54136 whole entry): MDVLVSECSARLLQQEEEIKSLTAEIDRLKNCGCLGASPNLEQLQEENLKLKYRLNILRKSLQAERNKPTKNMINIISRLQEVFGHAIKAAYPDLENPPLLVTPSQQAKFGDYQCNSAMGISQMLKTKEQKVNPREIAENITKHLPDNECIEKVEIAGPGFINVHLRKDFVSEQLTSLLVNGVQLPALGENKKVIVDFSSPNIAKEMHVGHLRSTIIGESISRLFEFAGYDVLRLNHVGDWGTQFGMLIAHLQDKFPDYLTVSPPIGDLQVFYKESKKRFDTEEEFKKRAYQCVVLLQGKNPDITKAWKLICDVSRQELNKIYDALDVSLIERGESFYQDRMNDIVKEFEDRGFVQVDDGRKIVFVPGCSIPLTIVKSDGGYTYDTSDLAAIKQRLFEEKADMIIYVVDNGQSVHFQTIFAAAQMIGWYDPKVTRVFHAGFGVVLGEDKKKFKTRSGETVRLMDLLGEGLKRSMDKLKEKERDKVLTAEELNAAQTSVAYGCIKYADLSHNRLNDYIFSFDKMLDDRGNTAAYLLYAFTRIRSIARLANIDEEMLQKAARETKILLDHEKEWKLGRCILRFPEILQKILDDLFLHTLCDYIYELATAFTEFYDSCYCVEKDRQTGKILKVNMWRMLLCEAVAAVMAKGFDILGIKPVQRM

[21] = molecular target: Dynamin-binding protein (Homo sapiens) (UniProt Q6XZF7); assay: Binding affinity to DNMBP in human NCI-H23 cells at 1 uM by mass spectrometry based pull down assay; assay type: cell-based
[22] = molecular target: T1, 80S Ribosome (Homo sapiens); assay: Binding affinity to RPL27 in human NCI-H23 cells at 1 uM by mass spectrometry based pull down assay; assay type: cell-based
[23] = molecular target: T1, 80S Ribosome (Homo sapiens); assay: Binding affinity to RPL26 in human NCI-H358 cells at 1 uM by mass spectrometry based pull down assay; assay type: cell-based
[24] = molecular target: Aldehyde dehydrogenase X, mitochondrial (Homo sapiens) (UniProt P30837); assay: Binding affinity to ALDH1B1 in human NCI-H358 cells at 1 uM by mass spectrometry based pull down assay; assay type: cell-based; procedure, shortened: as §1

Chain of Receptor-interacting serine/threonine-protein kinase 4 (Homo sapiens) (P57078 whole entry): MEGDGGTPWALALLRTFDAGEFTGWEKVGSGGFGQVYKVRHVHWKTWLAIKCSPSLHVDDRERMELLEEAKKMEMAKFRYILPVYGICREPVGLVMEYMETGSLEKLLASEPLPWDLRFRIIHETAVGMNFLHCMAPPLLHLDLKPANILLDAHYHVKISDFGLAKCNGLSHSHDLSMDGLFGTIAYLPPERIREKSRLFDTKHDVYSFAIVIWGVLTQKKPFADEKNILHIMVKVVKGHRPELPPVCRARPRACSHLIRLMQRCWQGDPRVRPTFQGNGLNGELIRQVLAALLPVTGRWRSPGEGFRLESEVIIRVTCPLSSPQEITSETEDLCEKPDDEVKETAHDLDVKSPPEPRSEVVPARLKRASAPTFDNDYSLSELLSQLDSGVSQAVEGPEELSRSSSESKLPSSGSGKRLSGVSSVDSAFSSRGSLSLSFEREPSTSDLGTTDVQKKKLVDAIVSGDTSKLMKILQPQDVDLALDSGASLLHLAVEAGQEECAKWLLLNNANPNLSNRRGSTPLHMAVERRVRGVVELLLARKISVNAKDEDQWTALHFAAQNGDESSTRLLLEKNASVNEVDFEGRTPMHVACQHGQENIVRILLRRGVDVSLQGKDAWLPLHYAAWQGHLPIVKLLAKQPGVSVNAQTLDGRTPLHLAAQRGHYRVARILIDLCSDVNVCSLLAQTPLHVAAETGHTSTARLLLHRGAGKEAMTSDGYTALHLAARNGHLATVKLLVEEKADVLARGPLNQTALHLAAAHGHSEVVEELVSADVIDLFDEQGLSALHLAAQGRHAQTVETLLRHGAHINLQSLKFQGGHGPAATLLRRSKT

C=CC(=O)Nc1ccccc1Nc1nc(Nc2ccc(N3CCN(C)CC3)cc2)ncc1Cl
inhibition [1]: -0.1%
inhibition [2]: -5.7%

C=CC(=O)Nc1ccccc1Nc1nc(Nc2ccc(N3CCN(CCOCCOCCOCCNC(=O)CCCC[C@@H]4SC[C@@H]5NC(=O)N[C@@H]54)CC3)cc2)ncc1Cl
Activity [3]: Active
Activity [4]: Active
Activity [5]: Active
Activity [6]: Active
Activity [7]: Active
Activity [8]: Active
Activity [9]: Active
Activity [10]: Active
Activity [11]: Active
Activity [12]: Active
Activity [13]: Active
Activity [14]: Active
Activity [15]: Active
Activity [16]: Active
Activity [17]: Active
Activity [18]: Active
Activity [19]: Active
Activity (Nucleolin (Homo sapiens)): Active
Activity [20]: Active
Activity [21]: Active
Activity [22]: Active
Activity [23]: Active
Activity [24]: Active
